Assay results from ChEMBL document CHEMBL1143133, “Discovery of a dopamine D4 selective PET ligand candidate taking advantage of a click chemistry based REM linker” (Bioorg Med Chem Lett, 2008).

Tests used:
D(3) dopamine receptor [1] = target: T1, D(3) dopamine receptor (Homo sapiens, UniProt P35462); assay: Displacement of [3H]spiperone from human cloned dopamine D3 receptor at 100 uM
[2] = target: T2, D(4) dopamine receptor (Homo sapiens) (UniProt P21917); assay: Displacement of [3H]spiperone from human cloned dopamine D4 receptor at 100 uM
T2 sequence (whole entry): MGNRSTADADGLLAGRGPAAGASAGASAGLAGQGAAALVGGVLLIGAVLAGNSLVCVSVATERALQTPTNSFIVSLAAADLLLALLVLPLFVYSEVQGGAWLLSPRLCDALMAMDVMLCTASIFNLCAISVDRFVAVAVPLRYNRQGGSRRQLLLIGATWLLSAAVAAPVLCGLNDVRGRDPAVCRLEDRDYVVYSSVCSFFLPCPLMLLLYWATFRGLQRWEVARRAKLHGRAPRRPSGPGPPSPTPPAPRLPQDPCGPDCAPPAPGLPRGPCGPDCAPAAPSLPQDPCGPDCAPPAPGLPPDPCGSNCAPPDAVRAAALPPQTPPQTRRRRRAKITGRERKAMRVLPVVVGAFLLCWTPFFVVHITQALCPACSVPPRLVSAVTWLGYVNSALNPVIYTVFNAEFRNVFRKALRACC

D(2) dopamine receptor [3] = target: T3, D(2) dopamine receptor (Homo sapiens, UniProt P14416); assay: Displacement of [3H][…] from human cloned dopamine D2 long receptor at 100 uM
[4] = Binding affinity to pig cortical membrane 5HT1A receptor; design: species or system Sus scrofa
How it was run: (§1)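 Porcine cortical membranes with selective radioligands: [³H]8-OH-DPAT or [³H][…] for 5-HT1A, [³H]ketanserin for 5-HT2, and [³H]prazosin for α1. Ki (nM) is the mean of 2–4 experiments, each in triplicate.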

[5] = target: 5-hydroxytryptamine receptor 2A (Sus scrofa, UniProt P50129); assay: Displacement of [3H]ketanserin from pig cortical membrane 5HT2 receptor; how it was run: as §1
[6] = Displacement of [3H]prazosin from pig cortical membrane adrenergic alpha-1 receptor; design: species or system Sus scrofa; how it was run: as §1
D(3) dopamine receptor [7] = target: T1, D(3) dopamine receptor; assay: Binding affinity to human D3 receptor
How it was run: (§2)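 Competition radioligand binding at human dopamine receptors: displacement of [³H]spiperone from D2long, D3 and D4.4, screened with test compound at 10 μM, 100 nM and 1 nM. Ki values in nM are means of 2–4 experiments, each run in triplicate.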

D(2) dopamine receptor [8] = target: T3, D(2) dopamine receptor; assay: Binding affinity to human dopamine D2 long receptor; how it was run: as §2
D(4) dopamine receptor = target: T4, D(4) dopamine receptor (Homo sapiens, UniProt P21917); assay: Binding affinity to human dopamine D4.4 receptor; how it was run: as §2
T4 sequence (P21917 whole entry): T2 sequence (whole entry)

D(1A) dopamine receptor = D(1A) dopamine receptor (Sus scrofa, UniProt P50130); assay: Binding affinity to pig cortical membrane dopamine D1 receptor
How it was run: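 Porcine D1 receptor binding: displacement of [³H]SCH23390, screened with test compound at 10 μM, 100 nM and 1 nM. Ki (nM) is the mean of 2–4 experiments, each in triplicate.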

[9] = Stability in human serum at 90 mins; type: ADME, cell-free; conditions: read-out: Stability
How it was run: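 The ¹⁸F-labelled radioligand was incubated in human serum for 90 min, and intact tracer was quantified by radio-HPLC.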

[10] = Distribution coefficient, log D at pH 7.4; type: physicochemical; conditions: octanol/water
How it was run: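 Lipophilicity determined on the ¹⁸F-labelled radioligand as logD at pH 7.4, n = 6.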

Homo sapiens = organism: Homo sapiens; assay: Selectivity for human dopamine D4 receptor over human dopamine D2 receptor
[11] = target: Dopamine receptors; D3 & D4 (Homo sapiens) (UniProt P35462+P21917); assay: Selectivity for human dopamine D4 receptor over human dopamine D3 receptor
Sequence of Dopamine receptors; D3 & D4 (Homo sapiens) (P35462 whole entry, looked up, one chain of several): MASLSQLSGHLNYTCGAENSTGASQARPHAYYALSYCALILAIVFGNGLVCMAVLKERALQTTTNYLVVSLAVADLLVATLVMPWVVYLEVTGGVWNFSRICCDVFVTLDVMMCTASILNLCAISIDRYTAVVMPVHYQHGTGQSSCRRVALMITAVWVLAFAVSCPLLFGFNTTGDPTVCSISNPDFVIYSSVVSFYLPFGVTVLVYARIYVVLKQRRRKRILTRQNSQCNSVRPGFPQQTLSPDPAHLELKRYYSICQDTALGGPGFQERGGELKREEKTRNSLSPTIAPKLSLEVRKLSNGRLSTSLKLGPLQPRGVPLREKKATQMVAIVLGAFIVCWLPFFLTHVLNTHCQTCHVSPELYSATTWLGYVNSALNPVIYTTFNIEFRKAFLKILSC

Sequence of D(1A) dopamine receptor (P50130 whole entry): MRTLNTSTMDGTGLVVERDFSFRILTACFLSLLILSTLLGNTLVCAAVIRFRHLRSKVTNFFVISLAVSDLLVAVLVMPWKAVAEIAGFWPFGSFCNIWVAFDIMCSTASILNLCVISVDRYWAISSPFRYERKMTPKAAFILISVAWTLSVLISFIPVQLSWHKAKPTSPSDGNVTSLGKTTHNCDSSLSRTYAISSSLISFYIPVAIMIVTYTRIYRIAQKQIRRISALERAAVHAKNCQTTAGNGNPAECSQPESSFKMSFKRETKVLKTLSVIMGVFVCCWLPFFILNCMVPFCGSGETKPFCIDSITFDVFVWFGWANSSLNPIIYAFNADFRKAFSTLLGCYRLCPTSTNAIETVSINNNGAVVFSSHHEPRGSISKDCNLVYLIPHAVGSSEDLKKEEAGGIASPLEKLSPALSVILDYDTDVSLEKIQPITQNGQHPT
Sequence of 5-hydroxytryptamine receptor 2A (P50129 whole entry): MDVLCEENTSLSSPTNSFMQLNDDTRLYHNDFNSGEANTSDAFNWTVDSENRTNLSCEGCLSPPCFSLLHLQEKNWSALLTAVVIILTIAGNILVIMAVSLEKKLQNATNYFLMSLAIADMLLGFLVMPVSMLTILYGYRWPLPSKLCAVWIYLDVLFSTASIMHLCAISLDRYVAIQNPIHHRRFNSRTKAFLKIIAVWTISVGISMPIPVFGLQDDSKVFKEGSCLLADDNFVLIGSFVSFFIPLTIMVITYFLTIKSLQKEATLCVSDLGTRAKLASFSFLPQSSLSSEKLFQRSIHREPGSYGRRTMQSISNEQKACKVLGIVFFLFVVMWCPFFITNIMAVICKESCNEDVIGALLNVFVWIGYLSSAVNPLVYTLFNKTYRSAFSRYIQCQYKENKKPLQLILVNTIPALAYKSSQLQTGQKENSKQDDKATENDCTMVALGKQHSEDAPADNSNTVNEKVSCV
T3 sequence (P14416 whole entry): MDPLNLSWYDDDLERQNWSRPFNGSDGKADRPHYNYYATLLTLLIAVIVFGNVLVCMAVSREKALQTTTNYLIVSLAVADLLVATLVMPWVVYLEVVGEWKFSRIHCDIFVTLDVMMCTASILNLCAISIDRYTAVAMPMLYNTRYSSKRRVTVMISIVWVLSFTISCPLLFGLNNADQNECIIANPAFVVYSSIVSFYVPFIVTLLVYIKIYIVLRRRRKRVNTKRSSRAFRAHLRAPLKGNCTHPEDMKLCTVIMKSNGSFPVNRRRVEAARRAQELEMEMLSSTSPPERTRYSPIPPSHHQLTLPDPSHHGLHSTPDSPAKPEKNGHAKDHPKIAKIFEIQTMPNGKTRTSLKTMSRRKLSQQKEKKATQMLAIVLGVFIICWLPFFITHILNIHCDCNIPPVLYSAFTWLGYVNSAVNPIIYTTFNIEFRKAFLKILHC
T1 sequence (P35462 whole entry): as the sequence (P35462 whole entry, looked up, one chain of several) above

| Compound | Activity (D(3) dopamine receptor [1]) [%] | Activity [2] [%] | Activity (D(2) dopamine receptor [3]) [%] | Ki [5] [nM] | Ki [6] [nM] | Ki (D(1A) dopamine receptor) [µM] | also measured |
| --- | --- | --- | --- | --- | --- | --- | --- |
| Clc1ccccc1N1CCN(Cc2ccccc2Br)CC1 | 4 | 9 | -0 | – | – | – | – |
| COc1cccc(CN2CCN(c3ccc(C)cc3)CC2)c1 | 39 | 45 | 6 | – | – | – | – |
| COc1cc(CN2CCN(c3ccccc3OC)CC2)c(OCCF)cc1OC | – | – | – | 280 | 13 | 6.8 | Ki [4]: 100 nM; Ki (D(3) dopamine receptor [7]): 330 nM; Ki (D(2) dopamine receptor [8]): 94 nM; Ki (D(4) dopamine receptor): 1.3 nM |
| Clc1ccc(N2CCN(Cc3ccccc3Br)CC2)cc1Cl | 14 | -0 | 10 | – | – | – | – |
| COc1cccc(CN2CCN(c3ccccc3OC)CC2)c1 | 39 | 26 | 6 | – | – | – | – |
| COc1cccc(N2CCN(Cc3ccccc3Br)CC2)c1 | -0 | 4 | 2 | – | – | – | – |
| N#Cc1ccc(CN2CCN(c3ccc(F)cc3)CC2)cc1 | 15 | 47 | -0 | – | – | – | – |
| N#Cc1ccc(CN2CCN(c3ccc(Cl)c(Cl)c3)CC2)cc1 | -0 | 91 | -0 | – | – | – | – |
| COc1cccc(CN2CCN(c3ccccc3Cl)CC2)c1 | 13 | 55 | 4 | – | – | – | – |
| COc1cc(CN2CCN(c3ccc(Cl)cc3)CC2)c(OCC[18F])cc1OC | – | – | – | – | – | – | remaining at 1.5 h [9]: > 95%; logD [10]: 2.8 |
| Clc1ccc(N2CCN(Cc3cc4ccccn4n3)CC2)cc1 | – | – | – | 900 | 270 | 5.5 | Ki [4]: 1700 nM |
| COc1cc(CN2CCN(c3ccccc3OC)CC2)ccc1OCCF | – | – | – | 2100 | 21 | 5.4 | Ki [4]: 100 nM; Ki (D(3) dopamine receptor [7]): 1100 nM; Ki (D(2) dopamine receptor [8]): 310 nM; Ki (D(4) dopamine receptor): 1.8 nM |
| COc1cc(CN2CCN(c3ccc(Cl)cc3)CC2)ccc1OCCF | – | – | – | 850 | 18 | 5.7 | Ki [4]: 18000 nM; Ki (D(3) dopamine receptor [7]): 4900 nM; Ki (D(2) dopamine receptor [8]): 21000 nM; Ki (D(4) dopamine receptor): 12 nM; Ratio Ki (Homo sapiens): 1750 |
| COc1cccc(CN2CCN(c3ccc(Cl)c(Cl)c3)CC2)c1 | 2 | 92 | 9 | – | – | – | – |
| COc1ccccc1N1CCN(Cc2ccccc2Br)CC1 | 21 | 44 | 9 | – | – | – | – |
| Cc1ccc(N2CCN(Cc3ccccc3Br)CC2)cc1 | 16 | 7 | 6 | – | – | – | – |
| COc1cccc(CN2CCN(c3cccc(OC)c3)CC2)c1 | 9 | 46 | -0 | – | – | – | – |
| COc1ccccc1N1CCN(Cc2ccc(C#N)cc2)CC1 | 5 | 82 | 4 | – | – | – | – |
| COc1cccc(N2CCN(Cc3ccc(C#N)cc3)CC2)c1 | 6 | 69 | 2 | – | – | – | – |
| COc1cccc(CN2CCN(c3ccc(F)cc3)CC2)c1 | -0 | 18 | 2 | – | – | – | – |
| N#Cc1ccc(CN2CCN(c3ccccc3Cl)CC2)cc1 | 2 | 73 | 2 | – | – | – | – |
| COc1ccccc1N1CCN(Cc2ccc(OCCF)cc2)CC1 | – | – | – | 5400 | 47 | 3.4 | Ki (D(3) dopamine receptor [7]): 77 nM; Ki (D(2) dopamine receptor [8]): 120 nM; Ki (D(4) dopamine receptor): 3.7 nM |
| FCCOc1cccc(CN2CCN(c3ccc(Cl)cc3)CC2)c1 | – | – | – | 980 | 190 | 5.1 | Ki [4]: 3300 nM; Ki (D(3) dopamine receptor [7]): 1100 nM; Ki (D(2) dopamine receptor [8]): 590 nM; Ki (D(4) dopamine receptor): 82 nM |
| FCCOc1ccc(CN2CCN(c3ccc(Cl)cc3)CC2)cc1 | – | – | – | 1800 | 160 | 1.4 | Ki [4]: 5200 nM; Ki (D(3) dopamine receptor [7]): 1100 nM; Ki (D(2) dopamine receptor [8]): 1100 nM; Ki (D(4) dopamine receptor): 50 nM |
| Fc1ccc(N2CCN(Cc3ccccc3Br)CC2)cc1 | 1 | 4 | 1 | – | – | – | – |
| COc1ccccc1N1CCN(Cc2cccc(OCCF)c2)CC1 | – | – | – | 1900 | 36 | 5.2 | Ki [4]: 32 nM; Ki (D(3) dopamine receptor [7]): 270 nM; Ki (D(2) dopamine receptor [8]): 57 nM; Ki (D(4) dopamine receptor): 1.6 nM |
| COc1cc(CN2CCN(c3ccc(Cl)cc3)CC2)c(OCCF)cc1OC | – | – | – | 100 | 4.4 | 3.5 | Ki [4]: 2800 nM; Ratio Ki [11]: 2300; Ki (D(3) dopamine receptor [7]): 3900 nM; Ki (D(2) dopamine receptor [8]): 760 nM; Ki (D(4) dopamine receptor): 1.7 nM; Ratio Ki (Homo sapiens): 450 |
| Cc1ccc(N2CCN(Cc3ccc(C#N)cc3)CC2)cc1 | 4 | 59 | -0 | – | – | – | – |
